# An excerpt weighted towards active compounds, which were near 3.5% of everything screened.
# MrgX1 PAM – human MrgX1 positive allosteric modulation, primary screen; Q96LB2; MrgX1-HEK293, Fluo-4 calcium flux, FDSS; active compounds read high; B-score at 10 µM; 310,000 tested, 0.63% active; AID 588675;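 active means plate-corrected calcium response at least 3 library SD above typical, normal starting fluorescence, not activating the receptor alone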;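 further: compound read alongside a low EC10 to EC30 dose of BAM8-22 agonist; peak minus trough fluorescence over baseline measured at the second addition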
# Target sequence (Q96LB2 whole entry, looked up): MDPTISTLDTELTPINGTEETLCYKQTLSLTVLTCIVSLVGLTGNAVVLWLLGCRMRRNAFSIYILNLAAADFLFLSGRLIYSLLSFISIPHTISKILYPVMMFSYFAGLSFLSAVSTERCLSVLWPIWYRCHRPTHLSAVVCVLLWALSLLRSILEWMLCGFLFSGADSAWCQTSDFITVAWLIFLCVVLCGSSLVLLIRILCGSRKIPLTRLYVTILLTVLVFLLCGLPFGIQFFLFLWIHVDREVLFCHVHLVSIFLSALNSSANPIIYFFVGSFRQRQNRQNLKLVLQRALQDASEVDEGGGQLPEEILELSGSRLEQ
# RGS4 inh – human RGS4 inhibition; 310,000 tested, 0.45% active; B-score at 10 µM; P49798; HEK293 M3R/RGS4 inducible, Fluo-4 calcium flux; active compounds read high; triggered by carbachol at its EC20; AID 463165;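 active means B-score, a plate-corrected calcium signal, over three deviations above library mean, with baseline fluorescence within five deviations of library mean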;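 further: RGS4 expression induced by doxycycline in cells with stable M3 receptor; B-score is computed from the integrated fluorescence ratio over baseline after carbachol; higher B-score means a larger calcium signal and so more RGS4 inhibition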
# Target sequence (P49798 whole entry, looked up): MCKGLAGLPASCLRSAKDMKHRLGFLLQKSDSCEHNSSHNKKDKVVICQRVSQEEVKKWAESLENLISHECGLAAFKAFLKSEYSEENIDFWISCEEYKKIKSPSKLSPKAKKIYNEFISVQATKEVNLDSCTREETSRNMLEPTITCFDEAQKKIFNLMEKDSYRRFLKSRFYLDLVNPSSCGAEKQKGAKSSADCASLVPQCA
# MrgX1 agonist – agonists of human MrgX1 receptor. MrgX1-HEK293 cells, Fluo-4 calcium fluorescence, agonist mode; active compounds read high. Q96LB2. B-score at 10 µM. 310,000 tested, 0.44% active;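 active means calcium response B-score plate-corrected fluorescence ratio at least 3 library SD, with starting fluorescence B-score inside 5 SD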
#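 Assay system: MrgX1-expressing HEK293 cells / Amount: fifteen thousand cells per well / Doses: test compound in the initial addition of three / Timing: cells plated overnight, dye loaded 0.5 h 37 °C, 0.5 h room temperature / Technique: kinetic calcium dye fluorescence, Fluo-4 NW / Control set: positive and negative controls per plate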
# MrgX1 antagonist – human MrgX1 receptor antagonism, primary screen; Q96LB2; AID 588676; 310,000 tested, 1.3% active; B-score at 10 µM; MRGX1-HEK293 calcium flux, Fluo-4, BAM8-22 antagonism; active compounds read low;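 active means calcium-response B-score plate-corrected more than 3 library SD below zero, starting fluorescence within 5 deviations, no agonist response on first addition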;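 further: peak minus trough fluorescence over baseline after final BAM8-22 challenge near maximal dose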
# RGS4 pot – potentiators or activators of RGS4; HEK293 M3R/inducible RGS4, carbachol calcium flux Fluo4; active compounds read low; B-score at 10 µM; 310,000 tested, 0.92% active;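 active means B-score of the integrated calcium signal more than 4 SD below the library mean, with starting fluorescence not abnormally high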;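 further: negative B-score means reduced calcium response which marks RGS4 activation or potentiation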
#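 Material: M3R-expressing HEK293 line, RGS4 induced by doxycycline | Schedule: Overnight RGS4 induction, 30 min dye load 37 °C, 20 min compound RT | Measured by: Fluo4 fluorescence kinetic imaging of calcium | Read-out: Integrated calcium ratio converted to B score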
# An asterisk follows results filed as active; i = inactive; nt = not tested or not shown; ! = repeats disagree.
SMILES,MrgX1 PAM,RGS4 inh,MrgX1 agonist,MrgX1 antagonist,RGS4 pot
Cc1ccc(C)c(C(=O)Nc2ccncc2)c1,i,i,i,i,i
CC1(C)CC(=O)C2=C(C1)OC(N)=C(C#N)C21C(=O)N(Cc2ccccc2Cl)c2ccccc21 (configuration not stated),8.7*,i,i,i,i
Cn1cnnc1Sc1ccc(/C=C/C(=O)c2ccc(O)cc2)cc1[N+](=O)[O-],i,i,i,i,i
N#C/C(=C\c1ccc(Cl)cc1)c1nc2ncccc2[nH]1,19*,i,i,i,i
COc1ccc(N=c2oc3ccccc3cc2C(=O)Nc2ccccn2)cc1OC,i,i,i,i,i
CCCCc1ccc(/C=C2\C(=O)c3ccccc3C(O)=C2C(=O)OCC)cc1,i,i,i,-10*,i
COc1c(C)cccc1C(=O)NC(=S)Nc1ccccc1N1CCCC1,i,i,i,i,-7.6*
COc1ccccc1CNC(=O)CCS(=O)(=O)c1ccc(Cl)cc1,i,i,i,i,i
O=C1CSC(c2ccccc2)N1c1ccc([N+](=O)[O-])cc1 (configuration not stated),i,i,i,i,-7*
CCn1c(Cl)c(C=O)s/c1=N\S(=O)(=O)c1ccccc1,i,i,31*,i,i
C[N+](C)(C)CCCNC(=O)c1ccc(/C=N/O)nc1,i,i,i,-5.1*,i
Cc1c(CCC(=O)NCCCCCC(=O)O)c(=O)oc2c(C)c3oc4c(c3cc12)CCCC4,i,i,i,i,i
CCOC(=O)c1c(N)sc2c(OCC)c(Br)ccc12,i,i,i,i,i
COC(=O)[C@@]1(Cc2ccccc2)[C@H]2c3cc(C(=O)N4CCCC4)n(CCSCCO)c3C[C@H]2CN1C(=O)c1ccccc1,i,i,i,-5.2*,i
Cc1cccc(NC2=C(NCCO)C(=O)c3ccccc3C2=O)c1,i,i,i,-5.5*,i
N#Cc1ccccc1NC(=O)CSc1nnc(-c2ccncc2)o1,i,i,i,i,i
O=C1c2cccc3c([N+](=O)[O-])ccc(c23)C(=O)N1O,i,i,i,-8.6*,i
CCOc1cccc(-c2c(C(=O)N/N=C(\C)c3ccncc3)nnn2-c2nonc2N)c1,i,i,i,i,i
CCCCCN(C(=O)CCC(=O)OCc1ccc(Cl)cc1Cl)c1c(N)n(CCCC)c(=O)[nH]c1=O,i,i,i,i,i
OCCc1c[nH]c2ccc(C(F)(F)F)cc12,i,i,i,i,i
Cc1nn2c(-c3ccccn3)ccnc2c1Br,i,i,i,i,i
COc1ccc(CN(C)C(=O)c2cc(-c3ccccc3)nc3ccc(C)cc23)c(OC)c1OC,i,i,i,i,-7.2*
CCN1C(=O)/C(=C\N(C)C)S/C1=N\S(=O)(=O)c1ccccc1,10*,i,i,i,i
CC(O)(C#CCN1CCOCC1)c1ccccc1 (configuration not stated),nt,i,nt,nt,i
CC(C)(C)NC(=O)CSc1nnc(CN2CCCCCC2=O)n1-c1ccccn1,i,i,i,i,i
SMILES,MrgX1 PAM,RGS4 inh,MrgX1 agonist,MrgX1 antagonist,RGS4 pot
O=C(O)c1ccccc1-c1ccccc1C(=O)Nc1ccccc1,i,i,i,i,i
O=C(Cn1nc(CNc2ccc(Cl)cc2)[n+]2c1CCCCC2)c1ccccc1,i,i,i,i,i
CN(c1cccc(NC(=O)CN(c2ccc(Cl)c(Cl)c2)S(=O)(=O)c2ccccc2)c1)S(C)(=O)=O,i,i,i,i,i
O=C(CNC(=O)OCc1ccccc1)Oc1ccc2ccc(=O)oc2c1,i,i,i,i,i
CCN(CC(=O)Nc1c(F)cccc1F)C(=O)c1ccc(N2CCCCC2)c([N+](=O)[O-])c1,i,i,i,-4.6*,i
COc1ccccc1NC(=O)c1cc2ccccc2o/c1=N\O,i,11*,i,i,i
Cc1onc(-c2ccccc2)c1C(=O)NCc1ccc2c(c1)OCO2,i,i,i,i,i
N#CC1=C(N)OC2=C(CC/C2=C\c2ccccc2Cl)C1c1ccccc1Cl (configuration not stated),i,i,i,-12*,i
O=C1c2ccccc2C(=O)C1c1ccc(Cl)cc1,i,i,i,-6.5*,i
COC(=O)c1ccccc1C(=O)N1CCCC(CCC(=O)NCc2ccc(F)c(F)c2)C1 (configuration not stated),i,i,i,i,i
CCOc1ccc(CNC(=O)CN2C(=O)CSc3ccc(S(=O)(=O)N4CCOCC4)cc32)cc1OC,i,i,i,i,i
Cc1cccc(N2CCN(C(=O)c3ccc4c(c3)NC(=O)C(CSCc3cccc(F)c3)N4)CC2)c1C (configuration not stated),i,i,34*,i,i
O=C(CCN1C(=O)C2C3CCC(C3)C2C1=O)Nc1ccc(F)cc1 (configuration not stated),nt,i,nt,nt,i
CCC(=O)Oc1ccc(C/C(=N\O)c2ccc(O)cc2O)o1,i,i,i,-4.6*,i
Cc1ccc(CN2C3CCCC2CC(NC(=O)c2ccc(F)cc2)C3)cc1 (configuration not stated),i,i,i,i,i
O/N=C/Cc1[nH]c2ccccc2c1-c1ccccc1,i,i,i,i,i
COc1ccc(-c2noc3c2-c2nc(-c4ccccc4)sc2CC3)cc1,i,i,i,i,i
C=CCOc1ccc(CNCCc2ccc(S(N)(=O)=O)cc2)cc1,i,i,i,i,-7.4*
CN1C2CC(OC(=O)C(CO)c3ccccc3)CC1C1OC12 (configuration not stated),i,i,i,i,-7.9*!
COC(=O)CCC(=O)Nc1cccc([N+](=O)[O-])c1,i,i,i,i,i
CCCCn1c(SCC(=O)N2CCOCC2)nnc1-c1ccoc1C,i,i,i,i,i
Cc1coc2c(C)c3oc(=O)c(CCC(=O)NCCN4CCOCC4)c(C)c3cc12,i,i,i,i,-7*
Oc1ccc(Cc2ccc(Cl)cc2)c(O)c1,i,i,i,i,i
CCOC(=O)CC1CCCCN1Cc1cn(C)nc1-c1ccc2c(c1)OCCO2 (configuration not stated),i,i,i,i,i
COc1ccc(NS(=O)(=O)c2cccc(C(=O)N/N=C/c3ccc(O)cc3)c2)cc1,i,i,i,i,i
O=C1c2ccccc2C(=O)c2c1ccc(C(=O)N1CCCCC1)c2NCCO,7*,i,i,i,i
CC(C)(C)C(=O)C(Cl)C(=O)Nc1ccccc1 (configuration not stated),i,45*,i,i,i

# Screens deposited in PubChem BioAssay by Johns Hopkins Ion Channel Center.
